Results: ChEMBL document CHEMBL1150387, “Development and experimental validation of a docking strategy for the generation of kinase-targeted libraries” (J Med Chem, 2008)

Key:
[1] = target: Vascular endothelial growth factor receptor 2 (Homo sapiens) (UniProt P35968); experiment: Inhibition of KDR at 10 uM by HTRF assay relative to control
Procedure, shortened: (§1)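 HTRF kinase assay, one panel of kinases. Inhibitor stock 50 µM in 100% DMSO; tested at 10 µM. ATP and substrate at final levels near Km. Final buffer: 50 mM Hepes/NaOH pH 7.4, 40 µM Na3VO4, 0.005% Tween-20, 1 mM DTT, MnCl2 or MgCl2 at kinase-dependent levels. Started by adding ATP/substrate. Reaction run at room temperature, time varied by kinase. Detection mix in 50 mM Hepes pH 7.4, 0.1% BSA, 150 mM KF, incubated ≥1 h at room temperature. Activity expressed as % of uninhibited control; n=2.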

[2] = target: Proto-oncogene tyrosine-protein kinase Src (Homo sapiens) (UniProt P12931); experiment: Inhibition of Src at 10 uM by HTRF assay relative to control; procedure, shortened: as §1
Sequence of Proto-oncogene tyrosine-protein kinase Src (Homo sapiens) (P12931 2-536 limits assumed): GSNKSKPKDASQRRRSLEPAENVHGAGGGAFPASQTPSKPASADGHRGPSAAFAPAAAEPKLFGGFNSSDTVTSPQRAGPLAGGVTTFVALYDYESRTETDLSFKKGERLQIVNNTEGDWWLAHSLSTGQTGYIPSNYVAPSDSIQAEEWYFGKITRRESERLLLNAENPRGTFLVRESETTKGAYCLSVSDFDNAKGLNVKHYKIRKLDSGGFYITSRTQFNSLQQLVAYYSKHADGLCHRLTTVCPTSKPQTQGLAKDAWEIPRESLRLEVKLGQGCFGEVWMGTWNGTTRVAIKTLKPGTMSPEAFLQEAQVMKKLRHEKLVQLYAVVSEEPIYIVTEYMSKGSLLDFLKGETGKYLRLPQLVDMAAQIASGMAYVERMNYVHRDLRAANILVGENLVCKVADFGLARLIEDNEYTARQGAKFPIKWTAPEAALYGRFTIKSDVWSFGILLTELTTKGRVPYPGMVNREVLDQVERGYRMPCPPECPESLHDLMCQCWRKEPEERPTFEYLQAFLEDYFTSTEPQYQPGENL

[3] = target: Mitogen-activated protein kinase 8 (Homo sapiens) (UniProt P45983); experiment: Inhibition of JNK1 at 10 uM by HTRF assay relative to control; procedure, shortened: as §1
Sequence of Mitogen-activated protein kinase 8 (Homo sapiens) (P45983 whole entry): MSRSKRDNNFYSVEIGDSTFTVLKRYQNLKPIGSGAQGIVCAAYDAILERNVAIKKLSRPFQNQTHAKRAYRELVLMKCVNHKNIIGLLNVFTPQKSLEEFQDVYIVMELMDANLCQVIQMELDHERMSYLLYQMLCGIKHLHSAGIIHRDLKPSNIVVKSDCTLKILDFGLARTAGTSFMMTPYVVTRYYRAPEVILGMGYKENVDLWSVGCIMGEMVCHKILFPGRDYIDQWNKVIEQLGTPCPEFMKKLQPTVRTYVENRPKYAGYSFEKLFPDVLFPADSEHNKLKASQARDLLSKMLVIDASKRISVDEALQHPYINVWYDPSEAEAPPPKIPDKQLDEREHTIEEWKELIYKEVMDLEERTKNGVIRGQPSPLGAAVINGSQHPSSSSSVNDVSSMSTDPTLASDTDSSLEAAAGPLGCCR

[4] = target: 3-phosphoinositide-dependent protein kinase 1 (Homo sapiens) (UniProt O15530); experiment: Inhibition of PDK1 at 10 uM by HTRF assay relative to control
[5] = target: Mitogen-activated protein kinase 14 (Homo sapiens) (UniProt Q16539); experiment: Inhibition of p38alpha at 10 uM by HTRF assay relative to control; procedure, shortened: as §1
Sequence of Mitogen-activated protein kinase 14 (Homo sapiens) (Q16539 whole entry): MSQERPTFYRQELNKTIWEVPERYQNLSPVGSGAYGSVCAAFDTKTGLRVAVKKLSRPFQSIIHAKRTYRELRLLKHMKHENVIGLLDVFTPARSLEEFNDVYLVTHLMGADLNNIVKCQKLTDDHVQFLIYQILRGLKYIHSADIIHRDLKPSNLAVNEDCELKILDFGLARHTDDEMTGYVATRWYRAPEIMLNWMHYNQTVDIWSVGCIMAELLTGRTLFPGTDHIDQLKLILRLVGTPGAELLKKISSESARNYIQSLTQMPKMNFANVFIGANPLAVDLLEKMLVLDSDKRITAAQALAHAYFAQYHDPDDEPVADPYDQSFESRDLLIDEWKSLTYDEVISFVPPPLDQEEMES

[6] = target: T1, Mitogen-activated protein kinase 12 (Homo sapiens) (UniProt P53778); experiment: Inhibition of p38-gamma at 10 uM by HTRF assay relative to control; procedure, shortened: as §1
T1 sequence (whole entry): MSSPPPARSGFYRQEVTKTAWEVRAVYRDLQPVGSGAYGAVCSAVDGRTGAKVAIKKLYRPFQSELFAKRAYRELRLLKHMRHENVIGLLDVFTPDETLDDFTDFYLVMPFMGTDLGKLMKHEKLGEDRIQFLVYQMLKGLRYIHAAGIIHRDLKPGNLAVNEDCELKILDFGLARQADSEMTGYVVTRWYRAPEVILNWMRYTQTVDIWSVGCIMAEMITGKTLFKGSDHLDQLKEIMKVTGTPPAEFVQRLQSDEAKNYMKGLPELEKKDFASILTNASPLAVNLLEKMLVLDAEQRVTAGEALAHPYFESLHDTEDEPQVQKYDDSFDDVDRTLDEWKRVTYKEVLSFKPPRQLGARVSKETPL

[7] = target: Tyrosine-protein kinase Lyn (Homo sapiens) (UniProt P07948); experiment: Inhibition of Lyn at 10 uM by HTRF assay relative to control; procedure, shortened: as §1
[8] = Inhibition of IRK at 10 uM by HTRF assay relative to control; procedure, shortened: as §1
[9] = target: Protein-tyrosine kinase 6 (Homo sapiens) (UniProt Q13882); experiment: Inhibition of Brk at 10 uM by HTRF assay relative to control; procedure, shortened: as §1
[10] = target: T2, Tyrosine-protein kinase ZAP-70 (Homo sapiens) (UniProt P43403); experiment: Inhibition of ZAP70 at 10 uM by HTRF assay relative to control; procedure, shortened: as §1
T2 sequence (whole entry): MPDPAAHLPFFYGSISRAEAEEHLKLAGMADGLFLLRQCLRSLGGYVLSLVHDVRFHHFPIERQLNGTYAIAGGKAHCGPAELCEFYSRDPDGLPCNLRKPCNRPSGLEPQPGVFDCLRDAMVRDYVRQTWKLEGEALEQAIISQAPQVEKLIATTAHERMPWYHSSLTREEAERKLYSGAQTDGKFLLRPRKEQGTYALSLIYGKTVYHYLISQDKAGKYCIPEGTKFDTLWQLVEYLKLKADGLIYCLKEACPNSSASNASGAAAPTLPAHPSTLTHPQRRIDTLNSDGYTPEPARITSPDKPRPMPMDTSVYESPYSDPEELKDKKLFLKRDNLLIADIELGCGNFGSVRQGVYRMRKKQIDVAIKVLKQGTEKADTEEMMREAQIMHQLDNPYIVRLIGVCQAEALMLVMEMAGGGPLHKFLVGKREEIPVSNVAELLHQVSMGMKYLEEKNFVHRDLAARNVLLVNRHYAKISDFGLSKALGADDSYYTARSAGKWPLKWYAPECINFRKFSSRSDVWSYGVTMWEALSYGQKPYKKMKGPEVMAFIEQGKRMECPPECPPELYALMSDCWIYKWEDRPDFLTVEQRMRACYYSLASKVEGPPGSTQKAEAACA

[11] = target: T3, Inhibitor of nuclear factor kappa-B kinase subunit beta (Homo sapiens) (UniProt O14920); experiment: Inhibition of IKK-beta at 10 uM by HTRF assay relative to control; procedure, shortened: as §1
T3 sequence (whole entry): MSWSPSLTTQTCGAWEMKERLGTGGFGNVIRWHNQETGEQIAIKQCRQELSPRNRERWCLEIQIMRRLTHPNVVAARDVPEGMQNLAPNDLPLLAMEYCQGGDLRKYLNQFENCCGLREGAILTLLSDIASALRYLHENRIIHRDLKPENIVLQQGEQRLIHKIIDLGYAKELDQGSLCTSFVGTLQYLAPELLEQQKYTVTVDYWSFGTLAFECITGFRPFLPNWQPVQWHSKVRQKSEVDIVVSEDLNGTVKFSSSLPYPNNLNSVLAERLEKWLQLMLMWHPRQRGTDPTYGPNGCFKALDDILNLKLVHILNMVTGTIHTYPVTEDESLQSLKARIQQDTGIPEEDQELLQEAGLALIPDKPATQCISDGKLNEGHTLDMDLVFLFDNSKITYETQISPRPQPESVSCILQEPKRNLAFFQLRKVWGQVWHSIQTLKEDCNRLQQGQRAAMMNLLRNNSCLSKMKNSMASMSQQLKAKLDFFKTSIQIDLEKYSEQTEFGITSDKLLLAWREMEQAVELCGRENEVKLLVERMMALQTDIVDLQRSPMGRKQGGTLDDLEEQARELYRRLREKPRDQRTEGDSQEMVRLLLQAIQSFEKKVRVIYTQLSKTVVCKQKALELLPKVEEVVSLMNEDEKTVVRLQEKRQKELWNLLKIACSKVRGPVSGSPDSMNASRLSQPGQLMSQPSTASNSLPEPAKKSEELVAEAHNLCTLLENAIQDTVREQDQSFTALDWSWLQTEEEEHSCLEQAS

[12] = target: Epidermal growth factor receptor (Homo sapiens) (UniProt P00533); experiment: Inhibition of EGFR at 10 uM by HTRF assay relative to control; procedure, shortened: as §1
[13] = target: Tyrosine-protein kinase ABL1 (Homo sapiens) (UniProt P00519); experiment: Inhibition of Abl at 10 uM by HTRF assay relative to control; procedure, shortened: as §1
Sequence of Tyrosine-protein kinase ABL1 (Homo sapiens) (P00519 whole entry): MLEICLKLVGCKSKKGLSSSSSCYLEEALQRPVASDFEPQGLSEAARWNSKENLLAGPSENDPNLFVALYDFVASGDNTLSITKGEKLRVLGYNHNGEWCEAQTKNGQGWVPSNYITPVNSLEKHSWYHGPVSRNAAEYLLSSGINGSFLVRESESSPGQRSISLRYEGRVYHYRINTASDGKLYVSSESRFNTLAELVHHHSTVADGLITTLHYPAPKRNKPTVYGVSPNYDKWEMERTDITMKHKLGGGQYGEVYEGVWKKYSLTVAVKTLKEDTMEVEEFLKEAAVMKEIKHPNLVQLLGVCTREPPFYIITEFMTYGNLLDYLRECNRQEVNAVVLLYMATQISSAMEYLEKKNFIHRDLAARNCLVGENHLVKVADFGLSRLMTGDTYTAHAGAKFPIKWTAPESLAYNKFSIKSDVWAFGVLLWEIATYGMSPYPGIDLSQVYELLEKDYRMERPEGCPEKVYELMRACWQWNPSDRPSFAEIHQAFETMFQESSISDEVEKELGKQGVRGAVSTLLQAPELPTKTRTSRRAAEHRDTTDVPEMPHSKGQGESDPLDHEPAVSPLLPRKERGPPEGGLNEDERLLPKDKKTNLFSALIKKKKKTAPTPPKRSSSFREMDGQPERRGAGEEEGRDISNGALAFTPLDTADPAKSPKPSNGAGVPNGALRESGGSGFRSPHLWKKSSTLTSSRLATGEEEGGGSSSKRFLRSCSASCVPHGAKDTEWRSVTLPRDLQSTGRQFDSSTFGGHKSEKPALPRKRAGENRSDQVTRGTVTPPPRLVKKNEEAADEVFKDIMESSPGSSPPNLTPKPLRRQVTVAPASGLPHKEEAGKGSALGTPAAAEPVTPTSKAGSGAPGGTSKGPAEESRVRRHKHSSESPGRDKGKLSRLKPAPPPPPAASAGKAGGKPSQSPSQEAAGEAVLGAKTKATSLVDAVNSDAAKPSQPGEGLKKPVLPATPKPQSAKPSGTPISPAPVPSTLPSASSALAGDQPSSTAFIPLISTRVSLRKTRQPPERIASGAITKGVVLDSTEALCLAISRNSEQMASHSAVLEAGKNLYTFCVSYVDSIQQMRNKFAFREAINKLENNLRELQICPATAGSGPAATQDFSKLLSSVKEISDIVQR

[14] = target: Focal adhesion kinase 1 (Homo sapiens) (UniProt Q05397); experiment: Inhibition of FAK at 10 uM by HTRF assay relative to control; procedure, shortened: as §1
Sequence of Focal adhesion kinase 1 (Homo sapiens) (Q05397 2-1052 limits assumed): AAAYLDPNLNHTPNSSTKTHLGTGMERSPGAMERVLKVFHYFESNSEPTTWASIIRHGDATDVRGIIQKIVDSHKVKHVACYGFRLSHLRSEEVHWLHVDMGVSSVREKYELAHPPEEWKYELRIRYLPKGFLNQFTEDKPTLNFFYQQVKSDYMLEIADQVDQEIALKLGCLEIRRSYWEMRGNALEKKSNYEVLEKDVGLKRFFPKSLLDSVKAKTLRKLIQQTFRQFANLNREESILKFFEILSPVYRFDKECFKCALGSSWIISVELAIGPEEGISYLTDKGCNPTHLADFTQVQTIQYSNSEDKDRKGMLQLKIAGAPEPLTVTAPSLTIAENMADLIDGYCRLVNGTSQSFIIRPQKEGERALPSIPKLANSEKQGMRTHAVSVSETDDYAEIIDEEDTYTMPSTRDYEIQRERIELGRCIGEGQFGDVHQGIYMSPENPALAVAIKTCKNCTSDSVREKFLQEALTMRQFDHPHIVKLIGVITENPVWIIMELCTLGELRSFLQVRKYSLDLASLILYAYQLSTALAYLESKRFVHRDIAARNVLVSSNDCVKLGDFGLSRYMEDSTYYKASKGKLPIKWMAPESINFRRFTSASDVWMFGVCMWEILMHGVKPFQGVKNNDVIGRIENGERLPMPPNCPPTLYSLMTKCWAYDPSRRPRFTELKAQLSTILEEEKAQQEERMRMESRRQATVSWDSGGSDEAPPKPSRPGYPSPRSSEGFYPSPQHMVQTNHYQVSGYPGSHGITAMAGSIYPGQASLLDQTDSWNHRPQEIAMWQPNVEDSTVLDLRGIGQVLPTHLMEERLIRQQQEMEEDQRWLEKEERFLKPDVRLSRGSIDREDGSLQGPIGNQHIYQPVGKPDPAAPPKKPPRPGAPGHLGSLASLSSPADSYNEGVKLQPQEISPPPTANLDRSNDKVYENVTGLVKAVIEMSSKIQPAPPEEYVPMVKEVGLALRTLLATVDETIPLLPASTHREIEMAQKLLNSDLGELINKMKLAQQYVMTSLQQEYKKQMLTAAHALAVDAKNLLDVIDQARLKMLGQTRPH

Sequence of Vascular endothelial growth factor receptor 2 (Homo sapiens) (P35968 whole entry): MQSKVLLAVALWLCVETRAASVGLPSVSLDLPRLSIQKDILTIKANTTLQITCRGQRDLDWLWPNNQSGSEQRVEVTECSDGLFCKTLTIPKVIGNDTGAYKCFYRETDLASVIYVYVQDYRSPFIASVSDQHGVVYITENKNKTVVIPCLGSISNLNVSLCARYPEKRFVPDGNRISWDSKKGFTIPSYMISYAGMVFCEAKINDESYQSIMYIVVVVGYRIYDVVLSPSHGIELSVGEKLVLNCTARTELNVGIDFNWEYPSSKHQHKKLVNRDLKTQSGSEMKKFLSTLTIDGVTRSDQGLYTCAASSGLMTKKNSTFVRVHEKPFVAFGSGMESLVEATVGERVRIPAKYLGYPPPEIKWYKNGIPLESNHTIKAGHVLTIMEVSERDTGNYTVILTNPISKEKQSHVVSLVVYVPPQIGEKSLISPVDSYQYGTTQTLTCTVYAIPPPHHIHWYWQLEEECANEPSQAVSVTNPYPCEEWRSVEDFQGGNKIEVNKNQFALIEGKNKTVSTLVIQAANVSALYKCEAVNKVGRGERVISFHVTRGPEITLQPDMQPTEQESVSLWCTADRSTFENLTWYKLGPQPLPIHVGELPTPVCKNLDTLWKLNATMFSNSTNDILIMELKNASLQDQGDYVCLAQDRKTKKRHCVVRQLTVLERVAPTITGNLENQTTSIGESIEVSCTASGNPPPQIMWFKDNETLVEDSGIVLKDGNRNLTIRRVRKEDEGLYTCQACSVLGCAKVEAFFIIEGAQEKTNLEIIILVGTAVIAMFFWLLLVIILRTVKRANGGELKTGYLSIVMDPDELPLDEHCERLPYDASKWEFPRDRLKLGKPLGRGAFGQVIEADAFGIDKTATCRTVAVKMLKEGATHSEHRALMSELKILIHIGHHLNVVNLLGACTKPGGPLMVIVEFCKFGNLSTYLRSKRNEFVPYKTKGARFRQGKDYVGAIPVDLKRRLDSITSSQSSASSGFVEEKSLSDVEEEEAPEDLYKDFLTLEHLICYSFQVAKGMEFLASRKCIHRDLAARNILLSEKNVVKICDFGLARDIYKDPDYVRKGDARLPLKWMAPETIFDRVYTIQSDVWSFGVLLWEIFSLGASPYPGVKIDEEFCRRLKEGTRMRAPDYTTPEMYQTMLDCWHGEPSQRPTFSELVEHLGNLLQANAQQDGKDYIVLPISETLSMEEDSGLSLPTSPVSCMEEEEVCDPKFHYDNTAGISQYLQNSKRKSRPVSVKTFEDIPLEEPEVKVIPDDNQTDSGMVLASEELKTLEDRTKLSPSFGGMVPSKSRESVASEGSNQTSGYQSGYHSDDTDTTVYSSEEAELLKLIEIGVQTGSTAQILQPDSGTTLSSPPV

| inhibition [1] | inhibition [2] | inhibition [3] | inhibition [4] | inhibition [5] | inhibition [6] | inhibition [7] | inhibition [8] | inhibition [9] | inhibition [10] | inhibition [11] | inhibition [12] | inhibition [13] | inhibition [14] | Structure (SMILES) |
| --- | --- | --- | --- | --- | --- | --- | --- | --- | --- | --- | --- | --- | --- | --- |
| 2% | 0% | 0% | 0% | 0% | 2% | 0% | 0% | 0% | 3% | 0% | 0% | 8% | 2% | CN(CCc1ccccn1)C(=O)[C@@H]1CCCN1c1nccc(Nc2ccccc2)n1 |
| 3% | 8% | 9% | 3% | 1% | 2% | 3% | 0% | 7% | 4% | 1% | 0% | 2% | 4% | Cc1cccc(CN2CCN(c3cc(N(C)c4cccc(C)c4)ncn3)CC2)c1 |
| 14% | 5% | 8% | 2% | 10% | 0% | 3% | 0% | 3% | 0% | 4% | 0% | 1% | 4% | CC(=O)CCCCC(=O)N1CCN(c2nccc(Oc3cccc(C)c3)n2)CC1 |
| 0% | 0% | 0% | 0% | 0% | 0% | 2% | 0% | 22% | 0% | 3% | 0% | 5% | 0% | Cc1cc(C(=O)N2CCN(c3ncnc4c3CN(Cc3ccccc3)CC4)CC2)c(C)n1C |
| 6% | 9% | 0% | 0% | 1% | 2% | 4% | 0% | 0% | 6% | 1% | 0% | 11% | 0% | O=C(NC1Cc2ccccc2C1)c1cccc(Nc2ccnc(N3CCN(c4ccccc4)CC3)n2)c1 |
| 19% | 26% | 19% | 0% | 8% | 3% | 19% | 0% | 0% | 6% | 0% | 100% | 53% | 20% | Cc1cccc(N(C)c2cc(Nc3cccc(C(=O)NCc4ccncc4)c3)ncn2)c1 |
| 81% | 64% | 49% | 8% | 3% | 2% | 47% | 66% | 36% | 23% | 9% | 8% | 38% | 99% | Cc1cccc(Nc2nccc(Nc3cccc(C(=O)N(C)CCc4ccccn4)c3)n2)c1 |
| 0% | 0% | 0% | 0% | 0% | 1% | 6% | 0% | 13% | 4% | 0% | 82% | 0% | 1% | Cc1cccc(Nc2nccc3c2CN(C(=O)c2cc(C)n(C)c2C)CC3)c1 |
| 0% | 5% | 0% | 0% | 16% | 0% | 1% | 0% | 0% | 1% | 0% | 0% | 1% | 0% | Cc1cccc(Oc2ccnc(N3CCN(CC(=O)Nc4cccc5c4CCCC5)CC3)n2)c1 |
| 0% | 3% | 2% | 0% | 0% | 1% | 9% | 0% | 32% | 0% | 7% | 84% | 13% | 8% | Cc1cccc(N(C)c2cc(Nc3cccc(C(=O)N4CCCC5CCCCC54)c3)ncn2)c1 (stereo not drawn) |
| 35% | 13% | 34% | 0% | 7% | 5% | 12% | 0% | 54% | 0% | 10% | 81% | 8% | 15% | O=C(COc1ccccc1)N1CCN(c2nccc(Nc3ccc4ncsc4c3)n2)CC1 |
| 10% | 0% | 0% | 2% | 7% | 1% | 0% | 1% | 4% | 6% | 4% | 2% | 0% | 7% | Nc1nc(Nc2ccc3ncsc3c2)cc(N2CCC[C@H]2C(=O)N[C@@H](CO)c2ccccc2)n1 |
| 3% | 0% | 6% | 0% | 4% | 0% | 0% | 0% | 0% | 2% | 1% | 0% | 8% | 0% | CN(C)c1ccc(C(=O)N2CCN(c3ncnc4c3CN(Cc3ccccc3)CC4)CC2)c2ccccc12 |
| 0% | 4% | 2% | 1% | 2% | 0% | 3% | 0% | 0% | 4% | 7% | 0% | 5% | 3% | Cc1ccc(CN2CCN(c3nccc(C(C#N)c4ccccn4)n3)CC2)cc1 (stereo not drawn) |
| 9% | 0% | 0% | 5% | 0% | 3% | 2% | 0% | 22% | 2% | 9% | 0% | 6% | 5% | Cc1cccc(N(C)c2cc(N3CCN(CC(=O)Nc4nc(-c5ccccc5)cs4)CC3)ncn2)c1 |
| 4% | 0% | 0% | 1% | 0% | 4% | 0% | 0% | 5% | 6% | 6% | 0% | 3% | 0% | COC[C@@H]1CCCN1C(=O)[C@@H]1CCCN1c1nccc(Nc2ccccc2)n1 |
| 5% | 1% | 10% | 0% | 0% | 0% | 8% | 0% | 7% | 2% | 6% | 0% | 11% | 4% | COc1cccc(Nc2cc(N3CCC[C@H]3C(=O)NCCN3CCCCC3)nc(N)n2)c1 |
